Data published in ChEMBL document CHEMBL1641497, “A potent and selective indole N-type calcium channel (Ca(v)2.2) blocker for the treatment of pain” (Bioorg Med Chem Lett, 2011).
Active and inactive are the calls of the source. The calls are words filed in the database; no cut-off is given here.

Legend:
[1] = molecular target: T1, Voltage-dependent N-type calcium channel subunit alpha-1B (Homo sapiens, UniProt Q00975); assay: Blockade of Cav2.2 channel by fluorescent calcium-influx assay
Procedure, shortened: (§1)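 […] Cav2.2 channel block measured in vitro with a fluorescent calcium-influx (FLIPR) assay. Results are reported as % inhibition at 10 μM, with an IC50 (μM) for selected compounds.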
Target sequence in this assay (Q00975 whole entry): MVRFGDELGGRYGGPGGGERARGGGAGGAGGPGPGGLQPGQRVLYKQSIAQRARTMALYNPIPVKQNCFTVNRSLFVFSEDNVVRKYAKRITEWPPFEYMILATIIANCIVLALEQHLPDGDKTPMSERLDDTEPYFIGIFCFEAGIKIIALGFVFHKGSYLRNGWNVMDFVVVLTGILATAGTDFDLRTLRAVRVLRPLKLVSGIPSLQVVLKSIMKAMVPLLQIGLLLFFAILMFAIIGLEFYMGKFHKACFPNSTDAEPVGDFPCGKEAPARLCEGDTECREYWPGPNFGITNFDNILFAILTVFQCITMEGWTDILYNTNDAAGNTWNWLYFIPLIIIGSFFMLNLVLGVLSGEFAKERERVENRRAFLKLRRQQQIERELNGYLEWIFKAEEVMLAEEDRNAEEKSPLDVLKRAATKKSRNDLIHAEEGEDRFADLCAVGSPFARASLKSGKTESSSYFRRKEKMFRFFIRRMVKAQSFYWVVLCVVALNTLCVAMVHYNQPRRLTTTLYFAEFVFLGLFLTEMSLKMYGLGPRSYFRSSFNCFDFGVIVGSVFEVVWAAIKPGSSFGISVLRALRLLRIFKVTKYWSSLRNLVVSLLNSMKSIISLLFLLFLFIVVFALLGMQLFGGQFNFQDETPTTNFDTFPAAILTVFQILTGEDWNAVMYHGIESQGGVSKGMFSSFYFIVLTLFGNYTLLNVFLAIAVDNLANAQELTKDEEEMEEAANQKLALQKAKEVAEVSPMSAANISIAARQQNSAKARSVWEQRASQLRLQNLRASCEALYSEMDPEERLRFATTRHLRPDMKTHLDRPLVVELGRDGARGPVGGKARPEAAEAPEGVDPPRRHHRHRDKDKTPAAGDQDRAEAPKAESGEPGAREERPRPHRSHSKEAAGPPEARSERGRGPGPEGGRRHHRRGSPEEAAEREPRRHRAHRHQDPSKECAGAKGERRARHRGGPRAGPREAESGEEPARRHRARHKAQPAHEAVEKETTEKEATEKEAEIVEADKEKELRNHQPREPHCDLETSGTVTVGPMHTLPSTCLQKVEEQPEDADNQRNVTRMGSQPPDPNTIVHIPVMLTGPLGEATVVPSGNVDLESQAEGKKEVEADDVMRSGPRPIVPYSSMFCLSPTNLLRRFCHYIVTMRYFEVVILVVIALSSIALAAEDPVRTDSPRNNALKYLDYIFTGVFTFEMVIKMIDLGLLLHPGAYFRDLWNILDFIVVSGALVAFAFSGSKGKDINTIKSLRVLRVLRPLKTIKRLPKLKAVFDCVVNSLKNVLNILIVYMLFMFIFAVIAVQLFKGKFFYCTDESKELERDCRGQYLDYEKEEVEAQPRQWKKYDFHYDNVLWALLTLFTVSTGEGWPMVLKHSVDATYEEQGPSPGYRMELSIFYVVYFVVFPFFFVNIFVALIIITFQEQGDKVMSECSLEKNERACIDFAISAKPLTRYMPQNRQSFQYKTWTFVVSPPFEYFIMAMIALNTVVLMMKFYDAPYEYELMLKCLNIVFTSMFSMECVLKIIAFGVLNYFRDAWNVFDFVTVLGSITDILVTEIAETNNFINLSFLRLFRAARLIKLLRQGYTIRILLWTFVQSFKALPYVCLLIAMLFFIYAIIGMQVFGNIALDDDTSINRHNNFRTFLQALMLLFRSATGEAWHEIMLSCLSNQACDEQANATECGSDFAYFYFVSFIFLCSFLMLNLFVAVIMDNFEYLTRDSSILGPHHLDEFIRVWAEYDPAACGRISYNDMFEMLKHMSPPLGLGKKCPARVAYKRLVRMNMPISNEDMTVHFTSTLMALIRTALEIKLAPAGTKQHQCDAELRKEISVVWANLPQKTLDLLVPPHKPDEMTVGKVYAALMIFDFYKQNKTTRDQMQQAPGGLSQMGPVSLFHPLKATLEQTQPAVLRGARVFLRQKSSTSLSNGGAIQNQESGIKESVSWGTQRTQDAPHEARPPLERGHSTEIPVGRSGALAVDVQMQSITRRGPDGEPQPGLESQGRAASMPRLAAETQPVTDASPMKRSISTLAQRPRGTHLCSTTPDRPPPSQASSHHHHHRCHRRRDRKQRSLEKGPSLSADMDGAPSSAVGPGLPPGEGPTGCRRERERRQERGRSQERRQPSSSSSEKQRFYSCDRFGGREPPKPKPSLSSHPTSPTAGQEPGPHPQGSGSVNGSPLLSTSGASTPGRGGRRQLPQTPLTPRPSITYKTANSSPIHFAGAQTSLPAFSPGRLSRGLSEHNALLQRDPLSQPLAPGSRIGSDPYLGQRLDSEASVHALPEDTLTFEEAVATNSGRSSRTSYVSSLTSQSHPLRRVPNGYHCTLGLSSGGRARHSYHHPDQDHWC

[2] = molecular target: Cav1.2 (voltage-dependent L-type calcium channel subunit alpha-1C) (Homo sapiens, UniProt Q13936); assay: Blockade of Cav1.2 channel at 10 uM by fluorescent calcium-influx assay
Procedure, shortened: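 Cav1.2 (L-type) channel block measured with a fluorescent calcium-influx FLIPR assay. Results are reported as % inhibition at 10 μM test concentration.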

[3] = molecular target: T2, Nuclear receptor subfamily 1 group I member 2 (Homo sapiens, UniProt O75469); assay: Activity at PXR by induction assay
T2 sequence (O75469 whole entry): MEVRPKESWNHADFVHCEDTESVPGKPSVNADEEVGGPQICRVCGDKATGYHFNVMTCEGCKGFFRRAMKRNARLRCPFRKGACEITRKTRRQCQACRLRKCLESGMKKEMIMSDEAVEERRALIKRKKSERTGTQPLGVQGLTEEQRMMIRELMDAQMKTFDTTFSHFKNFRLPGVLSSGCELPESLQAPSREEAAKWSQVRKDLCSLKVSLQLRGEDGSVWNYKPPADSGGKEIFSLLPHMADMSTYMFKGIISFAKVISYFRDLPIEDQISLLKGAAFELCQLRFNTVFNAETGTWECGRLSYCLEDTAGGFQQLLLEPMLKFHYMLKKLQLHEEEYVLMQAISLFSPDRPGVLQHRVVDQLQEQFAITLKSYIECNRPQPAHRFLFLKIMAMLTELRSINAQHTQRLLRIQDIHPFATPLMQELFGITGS

[4] = molecular target: T1, Voltage-dependent N-type calcium channel subunit alpha-1B; assay: Blockade of Cav2.2 channel at 10 uM by fluorescent calcium-influx assay; procedure, shortened: as §1
Target sequence in this assay (Q00975 whole entry, looked up): as the sequence (Q00975 whole entry) above

[5] = tested on: hERG (Homo sapiens); assay: Blockade of hERG channel at 10 uM by displacement of MK-0499 binding
[6] = Plasma clearance in dog at 1 mg/kg, iv and 3 mg/kg, po; type: ADME, organism-based, Canis lupus familiaris
Procedure, shortened: (§2)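 Dog PK with 1.0 mg/kg IV and 3.0 mg/kg PO doses, based on plasma analysis. Parameters: dose-normalized AUC (μM h kg/mg), plasma clearance (mL/min/kg), T1/2 (h) and oral bioavailability (%).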

[7] = Oral bioavailability in rat at 3 mg/kg; type: ADME, organism-based; conditions: in vivo
Procedure, shortened: (§3)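 Rat PK with 1.0 mg/kg IV and 3.0 mg/kg PO doses, based on plasma analysis. Parameters: Cmax, dose-normalized AUC (μM h kg/mg), plasma clearance (mL/min/kg), Vdss (L/kg), T1/2 (h) and oral bioavailability (%).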

[8] = Metabolic stability in human liver microsomes assessed as compound remaining after 60 mins; type: ADME, Microsome; conditions: read-out: Stability
Procedure, shortened: (§4)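 Compounds incubated with human or rat liver microsomes for 60 min. Read-out is the percent of parent compound remaining.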

[9] = Metabolic stability in rat liver microsomes assessed as compound remaining after 60 mins; type: ADME, Microsome; conditions: read-out: Stability; procedure, shortened: as §4
[10] = tested on: Rattus norvegicus; assay: Dose normalized AUC in rat at 1 mg/kg, iv and 3 mg/kg, po; type: ADME, organism-based; conditions: in vivo; procedure, shortened: as §3
[11] = Plasma clearance in rat at 1 mg/kg, iv and 3 mg/kg, po; type: ADME, organism-based; procedure, shortened: as §3
[12] = Half life in rat at 1 mg/kg, iv and 3 mg/kg, po; type: ADME, organism-based; conditions: in vivo; procedure, shortened: as §3
[13] = tested on: Canis familiaris; assay: Dose normalized AUC in dog at 1 mg/kg, iv and 3 mg/kg, po; type: ADME, organism-based, Canis lupus familiaris; conditions: in vivo; procedure, shortened: as §2
[14] = Half life in dog at 1 mg/kg, iv and 3 mg/kg, po; type: ADME, organism-based, Canis lupus familiaris; conditions: in vivo; procedure, shortened: as §2
[15] = Oral bioavailability in dog at 3 mg/kg; type: ADME, organism-based, Canis lupus familiaris; conditions: in vivo
[16] = molecular target: Cytochrome P450 3A4 (Homo sapiens, UniProt P08684); assay: Inhibition of CYP3A4; type: ADME
[17] = molecular target: Cytochrome P450 2D6 (Homo sapiens, UniProt P10635); assay: Inhibition of CYP2D6; type: ADME
[18] = molecular target: Cytochrome P450 2C9 (Homo sapiens, UniProt P11712); assay: Inhibition of CYP2C9; type: ADME
[19] = tested on: Rattus norvegicus; assay: Antinociceptive activity in rat assessed as reversal of complete Freund's adjuvant-induced pain at 3 mg/kg, po after 1 hr; type: functional
Procedure, shortened: (§5)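 Rat CFA-induced inflammatory pain model, oral dosing. Mechanical allodynia assessed by paw pressure and expressed as % reversal. Plasma and brain drug levels measured at 3 h post-dose.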

[20] = tested on: Rattus norvegicus; assay: Antinociceptive activity in rat assessed as reversal of complete Freund's adjuvant-induced pain at 3 mg/kg, po after 3 hrs; type: functional; procedure, shortened: as §5
[21] = tested on: Rattus norvegicus; assay: Antinociceptive activity in rat assessed as reversal of complete Freund's adjuvant-induced pain at 3 mg/kg, po after 8 hrs; type: functional; procedure, shortened: as §5
[22] = tested on: Rattus norvegicus; assay: Antinociceptive activity in rat assessed as reversal of complete Freund's adjuvant-induced pain at 10 mg/kg, po after 1 hr; type: functional; procedure, shortened: as §5
[23] = tested on: Rattus norvegicus; assay: Antinociceptive activity in rat assessed as reversal of complete Freund's adjuvant-induced pain at 10 mg/kg, po after 3 hrs; type: functional; procedure, shortened: as §5
[24] = tested on: Rattus norvegicus; assay: Antinociceptive activity in rat assessed as reversal of complete Freund's adjuvant-induced pain at 10 mg/kg, po after 8 hrs; type: functional; procedure, shortened: as §5
[25] = tested on: Rattus norvegicus; assay: Antinociceptive activity in rat assessed as reversal of complete Freund's adjuvant-induced pain at 30 mg/kg, po after 1 hr; type: functional; procedure, shortened: as §5
[26] = tested on: Rattus norvegicus; assay: Antinociceptive activity in rat assessed as reversal of complete Freund's adjuvant-induced pain at 30 mg/kg, po after 3 hrs; type: functional; procedure, shortened: as §5
[27] = tested on: Rattus norvegicus; assay: Antinociceptive activity in rat assessed as reversal of complete Freund's adjuvant-induced pain at 30 mg/kg, po after 8 hrs; type: functional; procedure, shortened: as §5
[28] = tested on: Rattus norvegicus; assay: Antiallodynic activity in rat spinal nerve ligation model of neuropathic pain assessed as reversal of mechanical allodynia at 10 mg/kg, po after 1 hr; type: functional
Procedure, shortened: (§6)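 Rat spinal nerve ligation neuropathic pain model, oral dosing. Read-out is % reversal of mechanical allodynia. Plasma and brain drug levels measured at 1 h. An efficacious (EC50) plasma exposure was derived.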

[29] = tested on: Rattus norvegicus; assay: Antiallodynic activity in rat spinal nerve ligation model of neuropathic pain assessed as reversal of mechanical allodynia at 10 mg/kg, po after 3 hrs; type: functional; procedure, shortened: as §6
[30] = tested on: Rattus norvegicus; assay: Antiallodynic activity in rat spinal nerve ligation model of neuropathic pain assessed as reversal of mechanical allodynia at 10 mg/kg, po after 8 hrs; type: functional; procedure, shortened: as §6
[31] = tested on: Rattus norvegicus; assay: Antiallodynic activity in rat spinal nerve ligation model of neuropathic pain assessed as reversal of mechanical allodynia at 30 mg/kg, po after 1 hr; type: functional; procedure, shortened: as §6
[32] = tested on: Rattus norvegicus; assay: Antiallodynic activity in rat spinal nerve ligation model of neuropathic pain assessed as reversal of mechanical allodynia at 30 mg/kg, po after 3 hrs; type: functional; procedure, shortened: as §6
[33] = tested on: Rattus norvegicus; assay: Antiallodynic activity in rat spinal nerve ligation model of neuropathic pain assessed as reversal of mechanical allodynia at 30 mg/kg, po after 8 hrs; type: functional; procedure, shortened: as §6
[34] = Volume of distribution at steady state in rat at 1 mg/kg, iv and 3 mg/kg, po; type: ADME, organism-based; conditions: in vivo, read-out: Vdss; procedure, shortened: as §3
[35] = Cmax in rat at 1 mg/kg, iv and 3 mg/kg, po; type: ADME, organism-based; conditions: in vivo; procedure, shortened: as §3
[36] = Plasma concentration in rat at 30 mg/kg, po after 3 hrs; type: ADME, organism-based; design: dose 30 mg/kg, route oral; conditions: read-out: Activity; procedure, shortened: as §5
[37] = Drug level in rat brain at 30 mg/kg, po after 3 hrs; type: ADME, organism-based; design: dose 30 mg/kg, route oral; conditions: read-out: Activity; procedure, shortened: as §5
[38] = Plasma concentration in rat spinal nerve ligation model at 30 mg/kg, po after 1 hrs; type: ADME, organism-based; design: dose 30 mg/kg, route oral; conditions: read-out: Activity; procedure, shortened: as §6
[39] = Drug level in spinal nerve ligation model rat brain at 30 mg/kg, po after 1 hrs; type: ADME, organism-based; design: dose 30 mg/kg, route oral; conditions: read-out: Activity; procedure, shortened: as §6
[40] = species: Rattus norvegicus; assay: Neurotoxicity in rat assessed as impairment of motor coordination at 8 uM plasma concentration by rotarod test; type: toxicity, organism-based; conditions: in vivo
Procedure, shortened: (§7)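 Rat Rotarod motor coordination test after IV doses of 3 and 10 mg/kg. Plasma and brain drug concentrations determined alongside coordination impairment.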

[41] = species: Rattus norvegicus; assay: Neurotoxicity in rat assessed as impairment of motor coordination at 6 uM brain concentration by rotarod test; type: toxicity, organism-based; conditions: in vivo; procedure, shortened: as §7
[42] = tested on: Plasma; assay: Plasma concentration in rat at 3 mg/kg, iv; type: ADME, organism-based; design: dose 3 mg/kg, route intravenous; conditions: in vivo, read-out: Drug uptake; procedure, shortened: as §7
[43] = tested on: Brain; assay: Drug level in rat brain at 3 mg/kg, iv; type: ADME, organism-based; design: dose 3 mg/kg, route intravenous; conditions: in vivo, read-out: Drug uptake; procedure, shortened: as §7
[44] = species: Rattus norvegicus; assay: Neurotoxicity in rat assessed as impairment of motor coordination at 1.9 uM plasma concentration by rotarod test; type: toxicity, organism-based; conditions: in vivo; procedure, shortened: as §7
[45] = species: Rattus norvegicus; assay: Neurotoxicity in rat assessed as impairment of motor coordination at 1.4 uM brain concentration by rotarod test; type: toxicity, organism-based; conditions: in vivo; procedure, shortened: as §7
[46] = species: Rattus norvegicus; assay: Antiallodynic activity in rat spinal nerve ligation model of neuropathic pain assessed as reversal of mechanical allodynia at 0.44 uM plasma concentration; type: functional, organism-based; procedure, shortened: as §6
[47] = species: Canis familiaris; assay: Cardiotoxicity in dog assessed as reduction in mean arterial pressure at >2 uM plasma concentration; type: toxicity, organism-based, Canis lupus familiaris
Procedure, shortened: (§8)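 Barbiturate-anesthetized, ventilated dogs given rising IV doses of 1, 3 and 10 mg/kg. Mean arterial pressure and heart rate recorded against plasma drug concentration.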

[48] = species: Canis familiaris; assay: Cardiotoxicity in dog assessed as reduction in heart rate at maximal plasma exposure; type: toxicity, organism-based, Canis lupus familiaris; design: scale not given: the % may be the effect or the level left; procedure, shortened: as §8

Chain of Cav1.2 (voltage-dependent L-type calcium channel subunit alpha-1C) (Q13936 whole entry): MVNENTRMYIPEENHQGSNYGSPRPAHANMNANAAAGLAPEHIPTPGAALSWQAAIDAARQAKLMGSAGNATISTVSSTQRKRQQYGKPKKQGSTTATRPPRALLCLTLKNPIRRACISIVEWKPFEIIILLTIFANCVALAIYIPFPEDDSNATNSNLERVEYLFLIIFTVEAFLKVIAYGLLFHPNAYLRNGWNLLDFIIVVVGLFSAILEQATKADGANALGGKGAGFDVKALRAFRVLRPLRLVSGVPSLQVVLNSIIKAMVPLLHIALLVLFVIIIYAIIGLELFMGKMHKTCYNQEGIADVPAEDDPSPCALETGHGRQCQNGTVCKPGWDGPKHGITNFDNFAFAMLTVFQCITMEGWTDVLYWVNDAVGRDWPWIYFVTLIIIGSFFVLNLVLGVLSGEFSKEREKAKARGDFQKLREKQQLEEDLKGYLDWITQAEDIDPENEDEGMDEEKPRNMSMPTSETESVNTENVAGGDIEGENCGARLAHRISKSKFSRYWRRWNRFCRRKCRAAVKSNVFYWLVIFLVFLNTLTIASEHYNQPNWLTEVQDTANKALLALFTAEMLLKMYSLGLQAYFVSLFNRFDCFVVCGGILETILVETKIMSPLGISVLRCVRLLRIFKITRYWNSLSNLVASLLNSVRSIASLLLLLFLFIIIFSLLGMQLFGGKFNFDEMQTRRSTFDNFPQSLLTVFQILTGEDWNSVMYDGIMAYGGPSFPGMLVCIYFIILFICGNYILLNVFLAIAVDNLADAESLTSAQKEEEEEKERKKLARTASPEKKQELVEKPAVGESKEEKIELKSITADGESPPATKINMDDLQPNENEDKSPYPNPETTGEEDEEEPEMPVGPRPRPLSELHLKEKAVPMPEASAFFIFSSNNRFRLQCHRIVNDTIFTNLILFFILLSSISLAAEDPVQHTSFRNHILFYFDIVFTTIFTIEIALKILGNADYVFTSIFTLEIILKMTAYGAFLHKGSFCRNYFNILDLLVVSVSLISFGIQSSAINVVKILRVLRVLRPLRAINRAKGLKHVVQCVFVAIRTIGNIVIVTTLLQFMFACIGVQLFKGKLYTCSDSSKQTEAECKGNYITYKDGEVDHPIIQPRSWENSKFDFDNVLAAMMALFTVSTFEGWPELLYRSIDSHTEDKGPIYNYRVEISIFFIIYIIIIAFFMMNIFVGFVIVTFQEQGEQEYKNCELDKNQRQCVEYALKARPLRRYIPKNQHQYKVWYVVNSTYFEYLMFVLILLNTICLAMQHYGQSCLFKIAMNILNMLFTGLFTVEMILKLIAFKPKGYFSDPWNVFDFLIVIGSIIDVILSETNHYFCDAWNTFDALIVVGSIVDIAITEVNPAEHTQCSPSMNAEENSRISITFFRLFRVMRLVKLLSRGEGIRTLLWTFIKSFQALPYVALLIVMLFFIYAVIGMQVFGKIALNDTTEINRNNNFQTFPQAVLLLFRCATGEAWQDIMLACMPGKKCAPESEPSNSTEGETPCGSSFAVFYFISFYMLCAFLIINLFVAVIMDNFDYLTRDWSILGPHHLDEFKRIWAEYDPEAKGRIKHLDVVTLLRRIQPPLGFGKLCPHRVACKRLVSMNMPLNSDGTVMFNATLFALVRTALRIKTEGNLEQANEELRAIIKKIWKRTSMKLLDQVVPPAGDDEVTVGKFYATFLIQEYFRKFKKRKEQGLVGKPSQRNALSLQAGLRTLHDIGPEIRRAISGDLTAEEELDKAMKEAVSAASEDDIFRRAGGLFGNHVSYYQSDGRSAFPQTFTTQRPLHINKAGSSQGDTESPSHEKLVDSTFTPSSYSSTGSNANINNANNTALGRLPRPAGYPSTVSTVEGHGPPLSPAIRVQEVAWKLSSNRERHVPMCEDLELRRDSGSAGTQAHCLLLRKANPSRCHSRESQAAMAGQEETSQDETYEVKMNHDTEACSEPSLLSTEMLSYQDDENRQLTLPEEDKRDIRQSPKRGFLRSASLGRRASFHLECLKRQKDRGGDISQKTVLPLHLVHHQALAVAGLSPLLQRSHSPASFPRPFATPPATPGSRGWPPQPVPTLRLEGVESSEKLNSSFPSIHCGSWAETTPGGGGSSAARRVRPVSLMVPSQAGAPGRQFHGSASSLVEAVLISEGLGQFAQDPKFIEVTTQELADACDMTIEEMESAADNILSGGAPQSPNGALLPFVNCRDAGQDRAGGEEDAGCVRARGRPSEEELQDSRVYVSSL
Chain of Cytochrome P450 2C9 (P11712 whole entry): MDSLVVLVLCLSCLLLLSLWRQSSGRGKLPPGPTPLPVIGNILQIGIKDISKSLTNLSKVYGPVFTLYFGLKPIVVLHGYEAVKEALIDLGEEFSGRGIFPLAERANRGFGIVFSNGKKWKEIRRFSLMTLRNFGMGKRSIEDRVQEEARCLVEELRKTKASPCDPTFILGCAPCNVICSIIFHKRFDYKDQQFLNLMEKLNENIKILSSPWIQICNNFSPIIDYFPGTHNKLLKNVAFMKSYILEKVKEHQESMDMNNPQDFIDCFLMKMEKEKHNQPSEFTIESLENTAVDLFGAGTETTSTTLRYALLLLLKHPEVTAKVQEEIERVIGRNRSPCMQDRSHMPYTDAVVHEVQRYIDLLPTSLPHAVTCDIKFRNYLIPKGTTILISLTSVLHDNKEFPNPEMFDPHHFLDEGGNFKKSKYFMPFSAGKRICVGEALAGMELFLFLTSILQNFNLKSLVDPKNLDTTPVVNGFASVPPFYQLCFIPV

Cc1cc(C)cc(-c2cc3cc(C(C)(C)C(=O)NC(C)(C)C)ccc3n2CC(=O)NC(C)(C)C)c1
IC50 [1]: 0.19 µM | inhibition at 10 µM [2]: 78% | EC50 [3]: > 30 µM | inhibition [4]: 98% | inhibition at 10 µM [5]: 33%

CC(C)(C)NC(=O)Cn1c(-c2ccc(OC(F)(F)F)cc2)cc2cc(C(C)(C)C(=O)NC(C)(C)C)ccc21
clearance [6]: 5.6 mL/min/kg | bioavailability [7]: 68% | inhibition at 10 µM [2]: 85% | EC50 [3]: > 30 µM | remaining at 1 h [8]: 20% | remaining at 1 h [9]: 20% | AUC [10]: 0.34 µM·kg·h/mg | clearance [11]: 64 mL/min/kg | half-life [12]: 1.4 h | AUC [13]: 1.02 µM·kg·h/mg | half-life [14]: 4.6 h | bioavailability [15]: 18% | IC50 [16]: > 10 µM | IC50 [17]: > 10 µM | IC50 [18]: > 10 µM | Activity [19]: 36% | Activity [20]: 37% | Activity [21]: 17% | Activity [22]: 57% | Activity [23]: 52% | Activity [24]: 22% | Activity [25]: 66% | Activity [26]: 68% | Activity [27]: 32% | Activity [28]: 45% | Activity [29]: 47% | Activity [30]: 14% | Activity [31]: 68% | Activity [32]: 50% | Activity [33]: 27% | Vd [34]: 5.1 L/kg | Cmax [35]: 290 nM | concentration at 3 h [36]: 750 nM | concentration at 3 h [37]: 170 nM | concentration at 1 h [38]: 410 nM | concentration at 1 h [39]: 260 nM | Activity [40]: Toxic | Activity [41]: Toxic | concentration [42]: 1900 nM | concentration [43]: 1400 nM | Activity [44]: Non-toxic | Activity [45]: Non-toxic | Activity [46]: Active | Activity [47]: Toxic | Activity [48]: 32%

CC(C)(C)NC(=O)Cn1c(-c2ccccc2OC(F)(F)F)cc2cc(C(C)(C)C(=O)NC(C)(C)C)ccc21
bioavailability [7]: 38% | inhibition at 10 µM [2]: 79% | EC50 [3]: > 30 µM | remaining at 1 h [8]: 0.04% | remaining at 1 h [9]: 2.5% | AUC [10]: 0.57 µM·kg·h/mg | clearance [11]: 21 mL/min/kg | half-life [12]: 2.68 h
